In ChEMBL document CHEMBL3352510, “Anti-Inflammatory Spirostanol and Furostanol Saponins from Solanum macaonense” (J Nat Prod, 2014):
Activity calls are given as the source filed them. No cut-off for these calls is given here.

Columns and labels:
Neutrophil [1] = experiment: Inhibition of FMLP/CB-stimulated superoxide production in human neutrophils preincubated for 5 mins before FMLP/CB treatment by spectrophotometry; format: functional, cell-based
Summary of the method: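 Neutrophils equilibrated with ferricytochrome c (0.5 mg/mL) and 1 mM Ca2+ at 37 °C for 2 min, treated with compound for 5 min, primed with cytochalasin B (1 μg/mL) for 3 min, then stimulated with FMLP 100 nM for 10 min. IC50 given as mean ± SEM, n = 3 or 4. Diphenyleneiodonium as positive control.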

Neutrophil [2] = experiment: Inhibition of FMLP/CB-stimulated elastase release in human neutrophils preincubated for 5 mins before FMLP/CB treatment using MeO-Suc-Ala-Ala-Pro-Val-pnitroanilide by spectrophotometry; format: functional, cell-based
Summary of the method: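 Neutrophils, after hypotonic lysis of erythrocytes, kept in Ca2+-free HBSS pH 7.4. Equilibrated 2 min at 37 °C with MeO-Suc-Ala-Ala-Pro-Val-p-nitroanilide (100 μM), given compound for 5 min, then activated with FMLP 100 nM plus cytochalasin B 0.5 μg/mL. Absorbance at 405 nm tracked continuously and expressed as percent of drug-free activated control. IC50 reported as mean ± SEM, n = 3 or 4. Sivelestat as positive control.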

[3] = Cytotoxicity against human neutrophils assessed as reduction in cell viability up to 10 uM by LDH release assay; format: cell-based; details: neutrophil
Summary of the method: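 Neutrophils held in Ca2+-free HBSS, pH 7.4, at 4 °C before use. Compounds tested up to 10 μM. Membrane damage scored as LDH in cell-free medium, expressed as a percentage of total LDH release.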

RBL-2H3 = experiment: Anti-inflammatory activity in rat RBL2H3 cells assessed as inhibition of beta-hexosaminidase release at 1 to 64 uM after 48 hrs by degranulation assay relative to control; format: functional, cell-based
Summary of the method: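 RBL-2H3 cells grown in DMEM/F12 with 10% FBS, seeded at 10^4 cells/well, exposed to compound (0, 1, 4, 16, 64 μM) for 48 h. Sensitized overnight with anti-DNP IgE ([…]), washed in Tyrode's buffer, then challenged with DNP-BSA (0.1 μg/mL) for 1 h. Reaction stopped on ice. Supernatant incubated 1 h with p-nitrophenyl-N-acetyl-D-glucosaminide (0.1 M, citrate buffer), stopped with bicarbonate, read at 405 nm. Release % = (sample − background)/(total lysate − background) × 100. Dexamethasone 100 nM as positive control.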

[4] = Antidegranulation activity in rat RBL2H3 cells assessed as inhibition of DNP-BSA-stimulated beta-hexosaminidase release
[5] = Cytotoxicity against rat RBL2H3 cells assessed as reduction in cell viability by MTT assay; format: cell-based; details: rbl-2h3
Summary of the method: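 Viability of RBL-2H3 cells by MTT, run alongside the degranulation assay. Cells cultured in DMEM/F12 with 10% FBS and exposed to compound at 0–64 μM.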

## C[C@@H]1CC[C@@]2(OC1)O[C@H]1C[C@H]3[C@@H]4C[C@H](O[C@@H]5O[C@H](CO)[C@@H](O)[C@H](O)[C@H]5O)[C@H]5C[C@@H](O)CC[C@]5(C)[C@H]4CC[C@]3(C)[C@H]1[C@@H]2C
Neutrophil [1]
  IC50: > 10 µM

## CO[C@]1(CC[C@@H](C)CO[C@@H]2O[C@H](CO)[C@@H](O)[C@H](O)[C@H]2O)O[C@H]2C[C@H]3[C@@H]4C[C@H](O[C@@H]5OC[C@@H](O)[C@H](O[C@@H]6OC[C@@H](O)[C@H](O)[C@H]6O)[C@H]5O)[C@H]5C[C@@H](O)CC[C@]5(C)[C@H]4CC[C@]3(C)[C@H]2[C@@H]1C
Neutrophil [1]
  IC50: > 10 µM

## CC1=C(CC[C@@H](C)CO[C@@H]2O[C@H](CO)[C@@H](O)[C@H](O)[C@H]2O)O[C@H]2C[C@H]3[C@@H]4C[C@H](O[C@@H]5O[C@H](C)[C@@H](O)[C@H](O[C@@H]6OC[C@@H](O)[C@H](O)[C@H]6O)[C@H]5O)[C@H]5C[C@@H](O)CC[C@]5(C)[C@H]4CC[C@]3(C)[C@@H]12
Neutrophil [1]
  IC50: > 10 µM

## C[C@@H]1CC[C@@]2(OC1)O[C@H]1C[C@H]3[C@@H]4C[C@H](O[C@@H]5O[C@H](C)[C@@H](O)[C@H](O[C@@H]6OC[C@@H](O)[C@H](O)[C@H]6O)[C@H]5O)[C@H]5CC(=O)CC[C@]5(C)[C@H]4CC[C@]3(C)[C@H]1[C@@H]2C
Neutrophil [1]
  IC50: > 10 µM
Neutrophil [2]
  IC50: 3.2 µM
[3]
  Activity: Non-toxic
RBL-2H3
  Activity: inactive
[4]
  inhibition of degranulation: > 90%

## CC1=C(C(O)C[C@@H](C)CO[C@@H]2O[C@H](CO)[C@@H](O)[C@H](O)[C@H]2O)O[C@H]2C[C@H]3[C@@H]4C[C@H](O[C@@H]5O[C@H](C)[C@@H](O)[C@H](O[C@@H]6OC[C@@H](O)[C@H](O)[C@H]6O)[C@H]5O)[C@H]5C[C@@H](O)CC[C@]5(C)[C@H]4CC[C@]3(C)[C@@H]12 (stereo partly specified)
Neutrophil [1]
  IC50: > 10 µM

## C[C@@H]1CC[C@@]2(OC1)O[C@H]1C[C@H]3[C@@H]4C[C@H](O[C@@H]5O[C@H](C)[C@@H](O)[C@H](O[C@@H]6OC[C@@H](O)[C@H](O)[C@H]6O)[C@H]5O)[C@H]5C[C@@H](O)CC[C@]5(C)[C@H]4CC[C@]3(C)[C@H]1[C@@H]2C
Neutrophil [1]
  IC50: 4 µM
Neutrophil [2]
  IC50: 1 µM

## C[C@@H]1CC[C@@]2(OC1)O[C@H]1C[C@H]3[C@@H]4C[C@H](O)[C@H]5C[C@@H](O[C@@H]6O[C@H](CO)[C@@H](O[C@H]7O[C@@H](C)[C@H](O)[C@@H](O)[C@H]7O)[C@H](O)[C@H]6O[C@H]6O[C@@H](C)[C@H](O)[C@@H](O)[C@H]6O)CC[C@]5(C)[C@H]4CC[C@]3(C)[C@H]1[C@@H]2C
Neutrophil [1]
  IC50: > 10 µM

## C[C@H]1CO[C@@]2(O[C@H]3C[C@H]4[C@@H]5C[C@H](O[C@@H]6O[C@H](C)[C@@H](O)[C@H](O[C@@H]7OC[C@@H](O)[C@H](O)[C@H]7O)[C@H]6O)[C@H]6C[C@@H](O)CC[C@]6(C)[C@H]5CC[C@]4(C)[C@H]3[C@@H]2C)[C@@H](O)C1
Neutrophil [1]
  IC50: > 10 µM

## C[C@H](CC[C@@]1(O)O[C@H]2C[C@H]3[C@@H]4C[C@H](O[C@@H]5O[C@H](C)[C@@H](O)[C@H](O)[C@H]5O)[C@H]5C[C@@H](O[C@@H]6O[C@H](CO)[C@@H](O)[C@H](O)[C@H]6O)CC[C@]5(C)[C@H]4CC[C@]3(C)[C@H]2[C@@H]1C)CO[C@@H]1O[C@H](CO)[C@@H](O)[C@H](O)[C@H]1O
Neutrophil [1]
  IC50: > 10 µM

## C[C@@H]1CC[C@@]2(OC1)O[C@H]1C[C@H]3[C@@H]4C[C@H](O[C@@H]5O[C@H](C)[C@@H](O)[C@H](O)[C@H]5O)[C@H]5C[C@@H](O[C@@H]6O[C@H](CO)[C@@H](O)[C@H](O)[C@H]6O)CC[C@]5(C)[C@H]4CC[C@]3(C)[C@H]1[C@@H]2C
Neutrophil [1]
  IC50: > 10 µM

## C[C@@H]1CC[C@@]2(OC1)O[C@H]1C[C@H]3[C@@H]4C[C@H](O[C@@H]5O[C@H](C)[C@@H](O)[C@H](O)[C@H]5O)[C@H]5C[C@@H](O)CC[C@]5(C)[C@H]4CC[C@]3(C)[C@H]1[C@@H]2C
Neutrophil [1]
  IC50: 7 µM
Neutrophil [2]
  IC50: 3.7 µM
[3]
  Activity: Non-toxic

## CC(C)(C)C(=O)Oc1ccc(S(=O)(=O)Nc2ccccc2C(=O)NCC(=O)O)cc1 [SIVELESTAT]
Neutrophil [2]
  IC50: 50 µM

## C[C@H](C/C=C1/O[C@H]2C[C@H]3[C@@H]4C[C@H](O[C@@H]5O[C@H](C)[C@@H](O)[C@H](O[C@@H]6OC[C@@H](O)[C@H](O)[C@H]6O)[C@H]5O)[C@H]5C[C@@H](O)CC[C@]5(C)[C@H]4CC[C@]3(C)[C@H]2[C@@]1(C)O)CO[C@@H]1O[C@H](CO)[C@@H](O)[C@H](O)[C@H]1O
Neutrophil [1]
  IC50: > 10 µM

## C[C@@H]1CC[C@@]2(OC1)O[C@H]1C[C@H]3[C@@H]4C[C@H](O)[C@H]5C[C@@H](O)CC[C@]5(C)[C@H]4CC[C@]3(C)[C@H]1[C@@H]2C [CHLOROGENIN]
Neutrophil [1]
  IC50: 6.1 µM
Neutrophil [2]
  IC50: > 10 µM

## c1ccc2c(c1)[I+]c1ccccc1-2 [DIPHENYLENEIODONIUM]
Neutrophil [1]
  IC50: 0.8 µM

## CO[C@]1(CC[C@@H](C)CO[C@@H]2O[C@H](CO)[C@@H](O)[C@H](O)[C@H]2O)O[C@H]2C[C@H]3[C@@H]4C[C@H](O[C@@H]5O[C@H](C)[C@@H](O)[C@H](O[C@@H]6OC[C@@H](O)[C@H](O)[C@H]6O)[C@H]5O)[C@H]5C[C@@H](O)CC[C@]5(C)[C@H]4CC[C@]3(C)[C@H]2[C@@H]1C
Neutrophil [1]
  IC50: > 10 µM

## C[C@H](CC[C@@]1(O)O[C@H]2C[C@H]3[C@@H]4C[C@H](O)[C@H]5C[C@@H](O[C@@H]6O[C@H](CO)[C@@H](O)[C@H](O)[C@H]6O[C@@H]6O[C@@H](C)[C@H](O)[C@@H](O)[C@H]6O)CC[C@]5(C)[C@H]4CC[C@]3(C)[C@H]2[C@@H]1C)CO[C@@H]1O[C@H](CO)[C@@H](O)[C@H](O)[C@H]1O
Neutrophil [1]
  IC50: > 10 µM

## C[C@H](CC[C@@]1(O)O[C@H]2C[C@H]3[C@@H]4C[C@H](O)[C@H]5C[C@@H](O[C@@H]6O[C@H](CO)[C@@H](O)[C@H](O)[C@H]6O)CC[C@]5(C)[C@H]4CC[C@]3(C)[C@H]2[C@@H]1C)CO[C@@H]1O[C@H](CO)[C@@H](O)[C@H](O)[C@H]1O
Neutrophil [1]
  IC50: > 10 µM

## CO[C@]1(CC[C@@H](C)CO[C@@H]2O[C@H](CO)[C@@H](O)[C@H](O)[C@H]2O)O[C@H]2C[C@H]3[C@@H]4C[C@H](O[C@@H]5O[C@H](C)[C@@H](O)[C@H](O[C@@H]6OC[C@@H](O)[C@H](O)[C@H]6O)[C@H]5O)[C@H]5CC(=O)CC[C@]5(C)[C@H]4CC[C@]3(C)[C@H]2[C@@H]1C
Neutrophil [1]
  IC50: > 10 µM

## C[C@@H]1CC[C@@]2(OC1)O[C@H]1C[C@H]3[C@@H]4C[C@H](O[C@@H]5OC[C@@H](O)[C@H](O[C@@H]6OC[C@@H](O)[C@H](O)[C@H]6O)[C@H]5O)[C@H]5C[C@@H](O)CC[C@]5(C)[C@H]4CC[C@]3(C)[C@H]1[C@@H]2C
Neutrophil [1]
  IC50: > 10 µM
Neutrophil [2]
  IC50: 4.2 µM
[3]
  Activity: Non-toxic
RBL-2H3
  Activity: inactive
[5]
  Activity: Active

## C[C@@H]1CC[C@@]2(OC1)O[C@H]1C[C@H]3[C@@H]4C[C@H](O[C@@H]5OC[C@@H](O)[C@H](O)[C@H]5O)[C@H]5C[C@@H](O)CC[C@]5(C)[C@H]4CC[C@]3(C)[C@H]1[C@@H]2C
Neutrophil [1]
  IC50: 7.6 µM
Neutrophil [2]
  IC50: 4.4 µM
[3]
  Activity: Non-toxic

## C[C@H](CC[C@@]1(O)O[C@H]2C[C@H]3[C@@H]4C[C@H](O[C@@H]5O[C@H](C)[C@@H](O)[C@H](O[C@@H]6OC[C@@H](O)[C@H](O)[C@H]6O)[C@H]5O)[C@H]5C[C@@H](O)CC[C@]5(C)[C@H]4CC[C@]3(C)[C@H]2[C@@H]1C)CO[C@@H]1O[C@H](CO)[C@@H](O)[C@H](O)[C@H]1O
Neutrophil [1]
  IC50: > 10 µM
